Data published in ChEMBL document CHEMBL4229342, “Synthesis of novel proxyphylline derivatives with dual Anti-Candida albicans and anticancer activity” (Eur J Med Chem, 2018).
Values after ≈ are worked out from the molar mass of the structure shown. Active and inactive are the calls of the source. No cut-off for these calls is given here.

Assays:
Candida albicans [1] = assay: Induction of apoptosis in Candida albicans ATCC 90028 planktonic forms assessed as accumulation at subG1 phase at 4 to 16 ug/ml by ethidium bromide staining based gel electrophoresis and confocal laser scanning microscopy; type: functional, organism-based
Candida albicans [2] = assay: Disruption of cell wall in Candida albicans SC5314 assessed as decrease in chitin level after 18 hrs by calcofluor white staining-based flow cytometric analysis; type: functional, organism-based
Candida albicans [3] = assay: Induction of apoptosis in Candida albicans ATCC 90028 planktonic forms assessed as increase in DNA damage at 4 ug/ml by ethidium bromide staining based gel electrophoresis and confocal laser scanning microscopy; type: functional, organism-based
Candida albicans [4] = assay: Disruption of cell wall in Candida albicans SC5314 assessed as decrease in chitin level by measuring chitin mean staining index at 20 uM after 18 hrs by calcofluor white staining-based flow cytometric analysis (reference value: 496 +/- 51); type: functional
Candida albicans [5] = assay: Induction of endochitinase release in Candida albicans ATCC 90028 assessed as p-nitrophenyl release from triacetylochitotriose substrate A at 20 uM by chitinolytic activity assay; type: functional, organism-based
Candida albicans [6] = assay: (§1) Antifungal activity against Candida albicans ATCC 90028 infected in Galleria mellonella larvae infected with 20 uM compound pre-treated cell suspensions assessed as reduction in larval hemocytes incubated in dark for 144 hrs at 30 degC and measured every 24 hrs by hematoxylin and eosin staining-based light microscopic analysis; type: functional, organism-based
Candida albicans [7] = assay: Antifungal activity against Candida albicans ATCC 90028 infected in Galleria mellonella larvae infected with 20 uM compound pre-treated cell suspensions assessed as melanization incubated in dark for 144 hrs at 30 degC and measured every 24 hrs (reference value: 65%); type: functional
Candida albicans [8] = assay: Fungicidal activity against Candida albicans ATCC 90028 assessed as reduction in cell viability in RPMI medium in absence of sorbitol; type: functional
Candida albicans [9] = assay: Antifungal activity against Candida albicans ATCC 90028 assessed as reduction in cell viability at 8 uM at after 48 hrs in presence of ergosterol by XTT assay; type: functional
Candida albicans [10] = assay: as §1, with “fungal burden” for “larval hemocytes incubated”; type: functional, organism-based
CCRF-CEM = assay: Antiproliferative activity against human CCRF-CEM cells after 72 hrs by MTT assay; type: functional, cell-based
How it was run: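 EC50 was derived from a repeat 72 h MTT assay in CCRF-CEM or MCF-7 cells. It is the concentration killing 50% of tumour cells compared with control cells incubated without inhibitor in 0.5% DMSO.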

Candida albicans [11] = assay: Antibiofilm activity in Candida albicans ATCC 90028 assessed as beta-glucan uniform distribution at 20 uM after 18 hrs by Congo red staining-based confocal laser scanning microscopic analysis; type: functional, organism-based
How it was run: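 Mature C. albicans biofilm cells were stained with 2% Congo Red to detect β-glucan exposure. They were imaged by confocal laser scanning microscopy as fluorescence and fluorescence/DIC overlays. Treated biofilms were compared with untreated control biofilm.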

Candida albicans [12] = assay: Induction of exochitinase release in Candida albicans ATCC 90028 assessed as p-nitrophenyl release from chitobioside substrate C at 20 uM by chitinolytic activity assay; type: functional, organism-based
Candida albicans [13] = assay: as §1, with “fat body formation” for “larval hemocytes incubated”; type: functional, organism-based
Candida albicans [14] = assay: Antifungal activity against Candida albicans ATCC 90028 infected in Galleria mellonella larvae infected with 20 uM compound pre-treated cell suspensions assessed as larvae survival incubated in dark for 144 hrs at 30 degC and measured every 24 hrs (reference value: 80%); type: functional
Candida albicans [15] = assay: Antibiofilm activity in Candida albicans ATCC 90028 assessed as early apoptotic morphological changes by measuring crescent-shaped nuclei at 20 uM after 18 hrs by acridine orange/ethidium bromide staining-based confocal laser scanning fluorescence microscopic analysis; type: functional
How it was run: (§2)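 Unfixed biofilm cells were dual-stained in situ with acridine orange and ethidium bromide, each at 100 µg/mL. Confocal fluorescence and DIC imaging scored green AO nuclei, crescent-shaped chromatin, reddish-orange late apoptotic/necrotic cells and EB uptake, against untreated control biofilm. […]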

Candida albicans [16] = assay: Effect on dilpoid nuclei level in Candida albicans ATCC 90028 planktonic forms at 16 ug/ml by ethidium bromide staining based gel electrophoresis and confocal laser scanning microscopy; type: functional, organism-based
Candida albicans [17] = assay: Induction of apoptosis in Candida albicans ATCC 90028 protoplast assessed as early apoptotic cells at 248 uM after 48 hrs Annexin V-FITC/propidium iodide staining based flow cytometric analysis (reference value: 3.00 +/- 1.65%); type: functional
Candida albicans [18] = assay: Antibiofilm activity in Candida albicans ATCC 90028 assessed as late apoptotic morphological changes by measuring reddish-orange fluorescence at 248 uM after 18 hrs by acridine orange/ethidium bromide staining-based confocal laser scanning fluorescence microscopic analysis; type: functional, organism-based; how it was run: as §2
Candida albicans [19] = assay: Induction of exochitinase release in Candida albicans ATCC 90028 assessed as p-nitrophenyl release from chitobioside substrate C at 248 uM by chitinolytic activity assay; type: functional, organism-based
Candida albicans [20] = assay: Antifungal activity against Candida albicans ATCC 90028 assessed as reduction in cell viability at 38 uM after 48 hrs in presence of ergosterol by XTT assay; type: functional
Candida albicans [21] = assay: Effect on dilpoid nuclei level in Candida albicans ATCC 90028 planktonic forms at 128 ug/ml by ethidium bromide staining based gel electrophoresis and confocal laser scanning microscopy; type: functional, organism-based
Candida albicans [22] = assay: Antibiofilm activity in Candida albicans ATCC 90028 assessed as early apoptotic morphological changes by measuring crescent-shaped nuclei at 248 uM after 18 hrs by acridine orange/ethidium bromide staining-based confocal laser scanning fluorescence microscopic analysis; type: functional; how it was run: as §2
Candida albicans [23] = assay: Induction of apoptosis in Candida albicans ATCC 90028 planktonic forms assessed as effect on DNA content of necrotic cells at 1 to 128 ug/ml by ethidium bromide staining based gel electrophoresis and confocal laser scanning microscopy; type: functional, organism-based
Galleria mellonella = assay: Toxicity in Candida albicans ATCC 90028 infected Galleria mellonella larvae infected with 31 uM compound pre-treated cell suspensions assessed as improvement in larvae health index scores incubated in dark for 144 hrs at 30 degC and measured every 24 hrs; type: organism-based; conditions: in vivo
Candida albicans [24] = assay: Disruption of cell wall in Candida albicans SC5314 assessed as decrease in chitin level by measuring chitin mean staining index at 248 uM after 18 hrs by calcofluor white staining-based flow cytometric analysis (reference value: 496 +/- 51); type: functional
Candida albicans [25] = assay: Antifungal activity against Candida albicans ATCC 90028 infected in Galleria mellonella larvae infected with 31 uM compound pre-treated cell suspensions assessed as melanization incubated in dark for 144 hrs at 30 degC and measured every 24 hrs (reference value: 65%); type: functional
Candida albicans [26] = assay: Induction of chitinase release in Candida albicans ATCC 90028 assessed as p-nitrophenyl release from N-acetyl-beta-D-glucosaminide at 248 uM by chitinolytic activity assay; type: functional, organism-based
Candida albicans [27] = assay: Induction of endochitinase release in Candida albicans ATCC 90028 assessed as p-nitrophenyl release from triacetylochitotriose substrate A at 248 uM by chitinolytic activity assay; type: functional, organism-based
Candida albicans [28] = assay: Induction of apoptosis in Candida albicans ATCC 90028 planktonic forms assessed as accumulation at subG1 phase at 1 to 128 ug/ml by ethidium bromide staining based gel electrophoresis and confocal laser scanning microscopy; type: functional, organism-based

With `CC(Cn1cnc2c1c(=O)n(C)c(=O)n2C)OCc1cn(CCCn2nc3c(Br)c(Br)c(Br)c(Br)c3n2)nn1` (stereo not given) the Activity (Candida albicans [1]) was “inactive”, the Activity (Candida albicans [2]) was “Dose-dependent effect” and the Activity (Candida albicans [3]) was “Active”. The Activity_index (Candida albicans [4]) was 370, the Activity (Candida albicans [5]) was “inactive” and the Activity (Candida albicans [6]) was “Active”. The Activity (Candida albicans [7]) was 80%, the MFC (Candida albicans [8]) was 5 µM (≈ 3.97 µg/mL) and the Activity (Candida albicans [9]) was 68%. For the same compound, the Activity (Candida albicans [10]) was “Active”, the EC50 (CCRF-CEM) was 6.5 µM and the Activity (Candida albicans [11]) was “Active”. The Activity (Candida albicans [12]) was “inactive”, the Activity (Candida albicans [13]) was “Active” and the survival at 20 µM (Candida albicans [14]) was 100%. For the same compound, the “fold change (FC)” value (Candida albicans [15]) was 2 and the Activity (Candida albicans [16]) was “inactive”.

For `CC(CN1c2ccccc2Sc2ccccc21)OC(=O)OC(C)Cn1cnc2c1c(=O)n(C)c(=O)n2C` (stereo not given), the Activity (Candida albicans [17]) was 1.2%, the Activity (Candida albicans [18]) was “Active” and the Activity (Candida albicans [19]) was “inactive”. The Activity (Candida albicans [20]) was 92%, the Activity (Candida albicans [21]) was “inactive” and the “fold change (FC)” value (Candida albicans [22]) was 2. The Activity (Candida albicans [23]) was “inactive”, the Activity (Galleria mellonella) was “Toxic” and the Activity_index (Candida albicans [24]) was 550. For the same compound, the Activity (Candida albicans [25]) was 5 - 15%, the Activity (Candida albicans [26]) was “inactive” and the Activity (Candida albicans [27]) was “inactive”. The Activity (Candida albicans [28]) was “inactive”.
